In paper PMC5132079 (Clinical Pharmacology in Drug Development, 2016):
“Also recorded” adds a separate entry of the source. Where two headings read alike, the source gives them in different places.

Assays:
[1] = test system: QTcF interval in healthy subjects; test: Thorough QT study, continuous Holter monitoring, time-matched ΔΔQTcF; assay type: in vivo, human; conditions: for time of maximum effect of ΔΔQTcF: after dosing on day 2
Method in brief: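 3-period crossover: test compound 150 mg orally every 12 h ×3, placebo, or single 400-mg fluoroquinolone positive control; ≥21-day washouts. Continuous 12-lead 1000-Hz Holter; day −1 24-h baseline. Triplicate ECGs extracted 0.5–24 h after day-2 dose, lead II, blinded central reader; QT Fridericia-corrected; time-matched placebo-subtracted change (ΔΔQTcF) by repeated-measures ANCOVA with 90% CIs; concentration relation via linear mixed-effects model.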

[2] = Plasma cabotegravir pharmacokinetics after third dose; assay type: in vivo; conditions: human, po, 150 mg; for AUC(0-t) / Tmax: oral 150 mg every 12 hours × 3 doses; for Tmax: median (range)
Method in brief: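 Healthy adults took oral test compound 150 mg (5 × 30-mg tablets) every 12 h for 3 doses, fasting ≥6 h before and 4 h after the third dose. Plasma was sampled predose and 0.5–24 h after the day-2 dose. Samples were protein-precipitated and run on HPLC-MS/MS (TurboIonSpray, MRM), range 25–25 000 ng/mL. Noncompartmental analysis gave Cmax, Tmax, AUC0–12 and AUC0–24.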

[3] = test system: healthy subjects; test: Safety assessments; assay type: in vivo, human; conditions: for Alanine aminotransferase increased / Any adverse event / Blood creatine phosphokinase increased / Dermatitis contact / Headache / Nausea: safety population
Method in brief: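 Healthy adults aged 18–55 were crossed over between test compound (150 mg every 12 h ×3), placebo and a positive control, with ≥21-day washouts. Monitoring ran throughout and covered adverse events, laboratory tests, vital signs and physical examinations. Semisupine 12-lead safety ECGs were taken at 0, 3, 12 and 15 h on day 1, at 0 and 3 h on day 2, and at 24 h on day 3. Summaries were descriptive.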

[4] = Drug exposure in monkey cardiovascular study; assay type: in vivo; conditions: 1000 mg/kg in monkeys vs 150 mg every 12 hours × 3 doses in humans
[5] = Previous single-dose cabotegravir 150 mg pharmacokinetic study; assay type: in vivo, human
[6] = test system: hERG channel; conditions: 5.28 μM [2.14 μg/mL]; HEK 293 cells; nonclinical studies; cited from earlier work
[7] = test system: unrestrained male monkeys; conditions: nonclinical study, cited from earlier work
[8] = monkeys, 1000 mg/kg; nonclinical study; cited from earlier work
[9] = test system: QTcF in clinical study subjects; conditions: 8 phase 1/2a studies, n = 245 subjects, cited from earlier work
[10] = cited from earlier work
[11] = test system: HIV-1; conditions: oral cabotegravir, early clinical studies; cited from earlier work
[12] = test system: UGT1A1, UGT1A9; conditions: to inactive glucuronide metabolites; cited from earlier work
[13] = test system: UGT and cytochrome P450 (CYP) enzymes; conditions: in vitro; cited from earlier work
[14] = single dose 150 mg; ref unpublished data; cited from earlier work
[15] = cited from earlier work; remark: listed apart in the source
[16] = test system: QTc in healthy subjects; conditions: randomized, placebo-controlled study of 20 healthy subjects; cited from earlier work
[17] = test system: cardiac repolarization; conditions: prior studies; cited from earlier work
[18] = cabotegravir 150 mg every 12 hours × 3 doses
[19] = linear mixed-effects PK/pharmacodynamic model
[20] = supratherapeutic dose, 150 mg every 12 hours × 3 doses
[21] = 150 mg every 12 hours × 3 doses
[22] = single dose 150 mg, extrapolation from 30-mg data
[23] = single dose 1000 mg/kg, within the first 2 hours of dosing

C[C@H]1CO[C@@H]2Cn3cc(C(=O)NCc4ccc(F)cc4F)c(=O)c(O)c3C(=O)N12 [Cabotegravir]
time of maximum effect of ΔΔQTcF [1]: 8 h | point estimate for ΔΔQTcF at any point [1, 18]: ≤ 5 milliseconds | subjects with QTcF value > 450 milliseconds [1, 18]: not associated with any instances | subjects with changes from baseline in QTcF of >30 milliseconds [1, 18]: none of the subjects | ΔΔQTcF, mean ± SE ([1]; cabotegravir 150 mg every 12 hours × 3 doses minus placebo, 1 h): -0.37 ± 1.74 ms | ΔΔQTcF, mean ± SE ([1]; cabotegravir 150 mg every 12 hours × 3 doses minus placebo, 2 h): 0.44 ± 1.83 ms | ΔΔQTcF, mean ± SE ([1]; cabotegravir 150 mg every 12 hours × 3 doses minus placebo, 3 h): -0.62 ± 1.69 ms | ΔΔQTcF, mean ± SE ([1]; cabotegravir 150 mg every 12 hours × 3 doses minus placebo, 4 h): -0.37 ± 1.53 ms | ΔΔQTcF, mean ± SE ([1]; cabotegravir 150 mg every 12 hours × 3 doses minus placebo, 6.5 h): 0.50 ± 1.63 ms | ΔΔQTcF, mean ± SE ([1]; cabotegravir 150 mg every 12 hours × 3 doses minus placebo, 12 h): -0.34 ± 1.66 ms | ΔΔQTcF, mean ± SE ([1]; cabotegravir 150 mg every 12 hours × 3 doses minus placebo, 24 h): 1.13 ± 2.05 ms | upper limits of 2-sided 90% confidence intervals for ΔΔQTcF ([1]; cabotegravir 150 mg every 12 hours × 3 doses, all time points): < 10 milliseconds | subjects with QTcF value > 450 milliseconds ([1]; cabotegravir 150 mg every 12 hours × 3 doses, listed as cabotegravir): No subject | mean estimated intercept, ΔΔQTcF vs time-matched cabotegravir concentration [1, 19]: 1.382 milliseconds | relationship between cabotegravir plasma concentrations and ΔΔQTcF [1, 19]: no relationship; also recorded: no discernable concentration effect | effect on cardiac repolarization [1, 20]: no effect on cardiac repolarization | AUC(0-t) ([2]; both, AUC0–12, geometric mean (CV,%) [90%CI], all subjects (n = 40)): 217 µg·h/mL | AUC(0-t) ([2]; both, AUC0–24, geometric mean (CV,%) [90%CI], all subjects (n = 40)): 386 µg·h/mL | Tmax ([2]; both, all subjects (n = 40)): ~2 h | Cmax ([2]; female): 25100 ng/mL | AUC(0-t) ([2]; female, AUC0–12, geometric mean (CV,%) [90%CI], women (n = 9)): 234 µg·h/mL | AUC(0-t) ([2]; female, AUC0–24, geometric mean (CV,%) [90%CI], women (n = 9)): 409 µg·h/mL | Tmax ([2]; female, women (n = 9)): 2 h | Cmax ([2]; male): 21900 ng/mL | AUC(0-t) ([2]; male, AUC0–12, geometric mean (CV,%) [90%CI], men (n = 31)): 213 µg·h/mL | AUC(0-t) ([2]; male, AUC0–24, geometric mean (CV,%) [90%CI], men (n = 31)): 380 µg·h/mL | Tmax ([2]; male, men (n = 31)): 2 h | clinical laboratory values, vital signs, or safety ECG results [3, 21]: No clinically significant trends | serious or grade 3 or 4 adverse events [3, 21]: no serious or grade 3 or 4 adverse events | Alanine aminotransferase increased ([3]; cabotegravir 150 mg (n = 40)): 1 (3) n (%) | Any adverse event ([3]; cabotegravir 150 mg (n = 40)): 13 (33) n (%) | Blood creatine phosphokinase increased ([3]; cabotegravir 150 mg (n = 40)): 0 n (%) | Dermatitis contact ([3]; cabotegravir 150 mg (n = 40)): 6 (15) n (%) | Headache ([3]; cabotegravir 150 mg (n = 40)): 1 (3) n (%) | Nausea ([3]; cabotegravir 150 mg (n = 40)): 0 n (%) | Dermatitis contact ([3]; cabotegravir 150 mg (n = 40), listed as cabotegravir): 6 n (%) | tolerability [3, 20]: well tolerated | drug exposure (Cmax) in monkeys relative to present study [4]: 3 fold | geometric mean Cmax higher than after repeat 30 mg once daily ([5]; single dose 150 mg vs 30 mg once daily in HIV-infected subjects): 39% | predicted AUC0–∞ [5, 22]: 870 µg·h/mL | predicted Cmax [5, 22]: 21200 ng/mL | effects on hERG channel tail current [6]: no different than those observed with vehicle | ECG waveform or interval changes ([7]; single dose 1000 mg/kg): no electrocardiogram (ECG) waveform or interval changes | transient increase in heart rate [7, 23]: ~20% | transient increase in mean arterial pressure [7, 23]: ~6% | cardiovascular effects ([7]; single doses of 8 and 25 mg/kg): no effects | Cmax [8]: 67000 ng/mL | overall mean difference in QTcF change from baseline between cabotegravir and placebo ([9]; 2540 postdose ECGs): –2.9 milliseconds | subjects with QTcF ≥ 480 milliseconds or change from baseline in QTcF of >60 milliseconds [9]: no subject | dose proportionality of pharmacokinetics ([10]; 10 to 60 mg, previous work): dose‐proportional manner from 10 to 30 mg, but in a less than proportional manner from 30 to 60 mg | plasma half-life ([10]; oral cabotegravir): 40 h | dose proportionality of AUC(0–t), Cmax, Cτ, and Cmin ([10]; repeated administration for 14 days): Dose‐proportional increases | antiretroviral activity [11]: potent antiretroviral activity | tolerability [11]: generally well tolerated | metabolic pathway [12]: metabolized via UDP‐glucuronosyltransferase (UGT) 1A1, with a secondary contribution from UGT1A9 | inhibition or induction of UGT and cytochrome P450 (CYP) enzymes [13]: has not been shown to inhibit or induce | geometric mean Cmax [14]: 10400 ng/mL | geometric mean plasma AUC0–∞ [14]: 418 µg·h/mL | median time to Cmax (Tmax) [14]: 2.5 h | Cmax at steady state ([15]; clinically therapeutic dose 30 mg once daily): 7500 ng/mL | Cmax ([15]; repeat administration of 30 mg once daily in HIV-infected subjects): 7490 ng/mL

COc1c(N2C[C@@H]3CCCN[C@@H]3C2)c(F)cc2c(=O)c(C(=O)O)cn(C3CC3)c12 [Moxifloxacin, moxifloxacin, reference compound]
time of maximum effect of ΔΔQTcF [1]: 8 h | ΔΔQTcF, mean ± SE ([1]; moxifloxacin 400 mg single dose minus placebo, 0.5 h): 5.40 ± 2.05 ms | ΔΔQTcF, mean ± SE ([1]; moxifloxacin 400 mg single dose minus placebo, 1 h): 8.75 ± 1.79 ms | ΔΔQTcF, mean ± SE ([1]; moxifloxacin 400 mg single dose minus placebo, 2 h): 11.67 ± 1.88 ms | ΔΔQTcF, mean ± SE ([1]; moxifloxacin 400 mg single dose minus placebo, 3 h): 10.49 ± 1.73 ms | ΔΔQTcF, mean ± SE ([1]; moxifloxacin 400 mg single dose minus placebo, 4 h): 11.81 ± 1.57 ms | ΔΔQTcF, mean ± SE ([1]; moxifloxacin 400 mg single dose minus placebo, 6.5 h): 10.08 ± 1.68 ms | ΔΔQTcF, mean ± SE ([1]; moxifloxacin 400 mg single dose minus placebo, 8 h (maximum observed)): 13.03 ± 1.63 ms | ΔΔQTcF, mean ± SE ([1]; moxifloxacin 400 mg single dose minus placebo, 12 h): 7.79 ± 1.69 ms | ΔΔQTcF, mean ± SE ([1]; moxifloxacin 400 mg single dose minus placebo, 24 h): 6.53 ± 2.10 ms | lower limit of the 90%CI for ΔΔQTcF ([1]; moxifloxacin 400 mg, at several times): > 5 millisecond | Alanine aminotransferase increased ([3]; moxifloxacin 400 mg (n = 36)): 0 n (%) | Any adverse event ([3]; moxifloxacin 400 mg (n = 36)): 12 (33) n (%) | Blood creatine phosphokinase increased ([3]; moxifloxacin 400 mg (n = 36)): 1 (3) n (%) | Dermatitis contact ([3]; moxifloxacin 400 mg (n = 36)): 2 (6) n (%) | Headache ([3]; moxifloxacin 400 mg (n = 36)): 2 (6) n (%) | Nausea ([3]; moxifloxacin 400 mg (n = 36)): 2 (6) n (%) | Dermatitis contact ([3]; moxifloxacin 400 mg (n = 36), listed as moxifloxacin): 2 n (%) | time of first peak of placebo-adjusted QTcF change from baseline [16]: 4 h | time of second increase in QTc [16]: 8 h

C[C@@H]1CCO[C@H]2Cn3cc(C(=O)NCc4ccc(F)cc4F)c(=O)c(O)c3C(=O)N12 [dolutegravir]
effect on cardiac repolarization [17]: do not affect cardiac repolarization
